The text below walks through data of ChEMBL document CHEMBL1122782, “Bulky amine analogues of ketoprofen: potent antiinflammatory agents” (J Med Chem, 1984).

Experiment [1] deals with Rattus norvegicus. Put plainly: The mean increase in paw volume was compared between drug treated groups and placebo to calculate the percent inhibition in rats at 0.08 mmol/kg by carrageenan Edema Assay; 0-19. It is filed as functional.
Experiment [2] has as its system Rattus norvegicus. Kind of experiment: Antiinflammatory efficacy is measured by the percent inhibition of paw volume during the 3 week adjuvant arthritis test at 0.02 mM/kg (8.76 mg). It is filed as functional. A digest of the protocol:
(§1)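 Male Sprague-Dawley rats (200–230 g) were used in groups of eight. Each received 0.1 mL of 0.6% M. butyricum in heavy mineral oil into the plantar tissue of one hind paw. Daily oral gavage in 1% gum tragacanth or corn oil-water emulsion began on the injection day and ran 21 days. Total hind paw volume was measured by mercury displacement, and inhibition was taken versus vehicle-treated adjuvant controls.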

The subject of experiment [3] is Rattus norvegicus. Kind of experiment: The mean increase in paw volume was compared between drug treated groups and placebo to calculate the percent inhibition in rats at 0.02 mmol/kg by carrageenan Edema Assay; 50-59. Format: functional.
The subject of experiment [4] is Rattus norvegicus. Put plainly: Ulcerogenicity was measured in intestine during the 3 week adjuvant arthritis test, no of animals with ulcers out of 8 animals tested at 0.02 mM/kg (8.76 mg) was reported. Format: functional. The procedure, abridged: (§2)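 In the 21-day adjuvant arthritis model, male Sprague-Dawley rats (200–230 g) received an M. butyricum mineral-oil suspension into one hind paw. They were dosed daily by gavage from the day of injection. At the end of the study the rats were killed, and the small intestines were examined for ulcers. Results are given as the number of ulcerated animals over the number tested.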

Experiment [5] has as its system Rattus norvegicus. Kind of experiment: Antiinflammatory efficacy is measured by the percent inhibition of paw volume during the 3 week adjuvant arthritis test at 0.005 mM/kg (2.19 mg). It is filed as functional. A digest of the protocol:
as §1

Experiment [6] is filed under the species Rattus norvegicus. Put plainly: Compound was evaluated for highest non-ulcerogenic dose (less than 50% ulcer incidence). It is filed as functional. The note with it: read-out: ED50. A digest of the protocol: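 Taken from the 21-day adjuvant arthritis test in male Sprague-Dawley rats dosed orally each day from the day of adjuvant injection. Small intestines and stomachs were examined for ulceration at the end. The value is the highest dose giving less than 50% ulcer incidence.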

The subject of experiment [7] is Rattus norvegicus. Put plainly: Potency relative to phenylbutazone at 0.005 mM/kg. It is filed as functional.
The test system of experiment [8] is Rattus norvegicus. Put plainly: Antiinflammatory efficacy is measured by the weight gain in rats during the 3 week adjuvant arthritis test at 0.02 mM/kg (8.76 mg). Format: functional. The procedure, abridged:
(§3)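 Rats were adjuvant-injected (M. butyricum in mineral oil, one hind paw) or given a mineral-oil placebo. They were dosed by gavage daily for 21 days from the injection day, with vehicle only for both control groups, then weighed at the end. Weight gain % = (treated − adjuvant control)/(negative control − adjuvant control) × 100.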

In experiment [9] the test system is Rattus norvegicus. Kind of experiment: Ulcerogenicity was measured in intestine during the 3 week adjuvant arthritis test, no of animals with ulcers out of animals tested at 0.08 mM/kg (35.0 mg) was reported; toxic. Format: functional, organism-based. A digest of the protocol:
(§4)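 Male Sprague-Dawley rats (200–230 g) were injected in the plantar tissue of one hind paw with 0.1 mL of 0.6% M. butyricum suspension in heavy mineral oil. Daily oral gavage began on the day of adjuvant injection and ran for the 21 days, with drug suspended in 1% gum tragacanth or a corn oil-water emulsion. At the end the rats were sacrificed and the small intestine and stomach were examined for ulcers. Results are given as animals with ulcers/animals tested.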

For experiment [10], the system named is Rattus norvegicus. Kind of experiment: Ulcerogenicity was measured in stomach during the 3 week adjuvant arthritis test, no of animals with ulcers out of 8 animals tested at 0.02 mM/kg (8.76 mg) was reported. It is filed as functional. The procedure, abridged: as §4
The test system of experiment [11] is Rattus norvegicus. Put plainly: Antiinflammatory efficacy is measured by the weight gain in rats during the 3 week adjuvant arthritis test at 0.005 mM/kg (2.19 mg). It is filed as functional. The procedure, abridged: as §3
The test system of experiment [12] is Rattus norvegicus. Put plainly: The mean increase in paw volume was compared between drug treated groups and placebo to calculate the percent inhibition in rats at 0.02 mmol/kg by carrageenan Edema Assay; 0-19. Format: functional.
Experiment [13] has as its system Rattus norvegicus. Put plainly: The percent inhibition was calculated from the average differences in hind paw volume between the adjuvant injected controls and the adjuvant-injected medicated rats at 0.08 mmol/kg; 50-59. Format: functional.
For experiment [14], the system named is Rattus norvegicus. Put plainly: Ulcerogenicity was measured in stomach during the 3 week adjuvant arthritis test, no of animals with ulcers out of 4 animals tested at 0.02 mM/kg (8.07 mg) was reported. It is filed as functional. A digest of the protocol:
as §4

In experiment [15] the test system is Rattus norvegicus. Kind of experiment: The percent inhibition was calculated from the average differences in hind paw volume between the adjuvant injected controls and the adjuvant-injected medicated rats at 0.08 mmol/kg; 80-89. It is filed as functional.
In experiment [16] the test system is Rattus norvegicus. Put plainly: Antiinflammatory efficacy is measured by the percent inhibition of paw volume during the 3 week adjuvant arthritis test at 0.02 mM/kg (8.07 mg). Format: functional. The procedure, abridged: as §1
The species entered for experiment [17] is Rattus norvegicus. Kind of experiment: Effective Dose 50 is the amount of material required to produce effect in 50% of an animal population. Format: functional.
Experiment [18] concerns Rattus norvegicus. Put plainly: Ulcerogenicity was measured in intestine during the 3 week adjuvant arthritis test, no of animals with ulcers out of 15 animals tested at 0.08 mM/kg (32.3 mg) was reported. Format: functional. A digest of the protocol: as §2
The species named for experiment [19] is Mus musculus. Kind of experiment: Effective Dose 50 is the amount of material required to elicit analgesic effect in 50% of an animal population.
Experiment [20] relates to Rattus norvegicus. Put plainly: Ulcerogenicity was measured in intestine during the 3 week adjuvant arthritis test, no of animals with ulcers out of 4 animals tested at 0.02 mM/kg (8.07 mg) was reported. It is filed as functional. The procedure, abridged: as §2
Experiment [21] has as its system Rattus norvegicus. Put plainly: Antiinflammatory efficacy is measured by the weight gain in rats during the 3 week adjuvant arthritis test at 0.005 mM/kg (2.02 mg). It is filed as functional. The procedure, abridged: as §3
The test system of experiment [22] is Rattus norvegicus. Kind of experiment: Antiinflammatory efficacy is measured by the percent inhibition of paw volume during the 3 week adjuvant arthritis test at 0.005 mM/kg (2.02 mg). Format: functional. The procedure, abridged: as §1
Experiment [23] deals with Rattus norvegicus. Put plainly: Ulcerogenicity was measured in intestine during the 3 week adjuvant arthritis test, no of animals with ulcers out of tested animals at 0.16 mM/kg (64.6 mg) was reported; Toxic. Format: functional, organism-based. A digest of the protocol:
as §4

Experiment [24] concerns Rattus norvegicus. Put plainly: Antiinflammatory efficacy is measured by the weight gain in rats during the 3 week adjuvant arthritis test at 0.08 mM/kg (32.3 mg). Format: functional. A digest of the protocol:
as §3

Experiment [25] deals with Rattus norvegicus. Put plainly: Antiinflammatory efficacy is measured by the weight gain in rats during the 3 week adjuvant arthritis test at 0.02 mM/kg (8.07 mg). It is filed as functional. A digest of the protocol: as §3
The subject of experiment [26] is Rattus norvegicus. Put plainly: Antiinflammatory efficacy is measured by the percent inhibition of paw volume during the 3 week adjuvant arthritis test at 0.08 mM/kg (32.3 mg). It is filed as functional. A digest of the protocol: as §1
The subject of experiment [27] is Rattus norvegicus. Kind of experiment: Ulcerogenicity was measured in stomach during the 3 week adjuvant arthritis test, no of animals with ulcers out of 15 animals tested at 0.08 mM/kg (32.3 mg) was reported. Format: functional. A digest of the protocol:
as §4

Experiment [28] deals with Rattus norvegicus. Kind of experiment: The mean increase in paw volume was compared between drug treated groups and placebo to calculate the percent inhibition in rats at 0.02 mmol/kg by carrageenan Edema Assay; 30-39. It is filed as functional. The note with it: Rattus norvegicus.

In the case of `CC(CN1CCCC1CC1CCCCC1)c1cccc(C(O)c2ccccc2)c1` (centres undefined), the inhibition in vivo at 80 µmol/kg in [1] is 0%.
Consider `CC(CN1CCCCC1CC1CCCCC1)c1cccc(C(=O)c2ccc(Cl)cc2)c1` (centres undefined), for which the Inhibition in experiment [2] is reported as 90%; in experiment [5], 62%. Also, in experiment [3], the inhibition in vivo at 20 µmol/kg is 50%. Also, the values for the Ulcerogenic index in experiment [4], in experiment [9] and in [10] were 0, “Toxic” and 0, respectively. Moreover, the highest non-ulcerogenic dose in [6] is 3 µmol/kg. This molecule also returned a Relative potency in experiment [7] of 11.9%. Moreover, the figures for the Weight gain in experiment [8] and in experiment [11] were 89% and 34%, respectively.
As for `CC1CCCC(C)N1CCc1cccc(C(O)c2ccccc2)c1` (centres undefined), the inhibition in vivo at 20 µmol/kg in experiment [12] was 0%. The inhibition in vivo at 80 µmol/kg in experiment [13] is 50%.
For the molecule `CC(CN1CCCCC1CC1CCCCC1)c1cccc(C(=O)c2ccccc2)c1` (centres undefined), the Ulcerogenic index is 0 in experiment [14]; 4 in [18]; 1 in [20]; “Toxic” in [23]; 1 in [27]. The inhibition in vivo at 80 µmol/kg in experiment [15] is 80%. Moreover, the Inhibition in experiment [16] worked out at 79%; in experiment [22], 56%; in experiment [26], 90%. Besides, the ED50 in experiment [17] was determined as 3 µmol/kg; in experiment [19] it was 55 mg/kg. Further, the Weight gain in experiment [21] was 27%; in [24], 82%; in experiment [25], 55%. Besides, in experiment [7], the Relative potency is 8.7%. For the same molecule, the inhibition in vivo at 20 µmol/kg in experiment [28] is 30%.
